For data set [1], the target named is T1, Protein deacetylase HDAC6 (Homo sapiens, UniProt Q9UBN7).
T1 sequence (Q9UBN7 whole entry): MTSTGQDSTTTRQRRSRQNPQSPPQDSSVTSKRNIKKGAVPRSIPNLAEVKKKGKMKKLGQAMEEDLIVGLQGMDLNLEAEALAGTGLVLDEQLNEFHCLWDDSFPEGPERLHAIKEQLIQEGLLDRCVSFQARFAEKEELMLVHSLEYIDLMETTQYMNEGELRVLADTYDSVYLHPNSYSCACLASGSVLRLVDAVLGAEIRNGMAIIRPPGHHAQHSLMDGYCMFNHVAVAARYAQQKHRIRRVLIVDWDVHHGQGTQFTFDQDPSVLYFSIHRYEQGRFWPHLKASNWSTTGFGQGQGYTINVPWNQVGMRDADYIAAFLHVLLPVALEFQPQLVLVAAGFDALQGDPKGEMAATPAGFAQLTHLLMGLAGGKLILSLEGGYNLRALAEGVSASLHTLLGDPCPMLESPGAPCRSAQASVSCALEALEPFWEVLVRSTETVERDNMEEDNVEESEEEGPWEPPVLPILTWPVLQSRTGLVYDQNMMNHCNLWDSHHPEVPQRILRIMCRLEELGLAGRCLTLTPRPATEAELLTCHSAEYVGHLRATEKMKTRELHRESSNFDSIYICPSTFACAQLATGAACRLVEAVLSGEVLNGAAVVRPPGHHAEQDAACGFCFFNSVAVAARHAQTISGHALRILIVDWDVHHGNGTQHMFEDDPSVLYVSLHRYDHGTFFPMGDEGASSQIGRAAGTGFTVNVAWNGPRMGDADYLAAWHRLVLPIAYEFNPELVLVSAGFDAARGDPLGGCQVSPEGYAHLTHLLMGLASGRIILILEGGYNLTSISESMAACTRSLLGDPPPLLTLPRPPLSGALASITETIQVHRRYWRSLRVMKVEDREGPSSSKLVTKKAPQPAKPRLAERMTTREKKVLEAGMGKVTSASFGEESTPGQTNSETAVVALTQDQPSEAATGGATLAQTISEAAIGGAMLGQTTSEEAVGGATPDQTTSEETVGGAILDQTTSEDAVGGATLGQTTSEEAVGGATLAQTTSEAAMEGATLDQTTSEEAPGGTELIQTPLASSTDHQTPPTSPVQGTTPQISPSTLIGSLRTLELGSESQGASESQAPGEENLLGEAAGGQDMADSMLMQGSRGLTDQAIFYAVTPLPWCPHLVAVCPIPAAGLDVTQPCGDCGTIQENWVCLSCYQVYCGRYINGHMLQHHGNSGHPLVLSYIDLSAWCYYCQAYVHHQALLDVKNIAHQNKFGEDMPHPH
The data set can be described thus: Inhibition of human recombinant HDAC6 using Boc-lys(Ac)-AMC as substrate preincubated for 20 mins with substrate measured after 60 mins by fluorescence analysis.

The next data set addresses Histone deacetylase 1 (Homo sapiens, UniProt Q13547). The data set can be described thus: Inhibition of human recombinant HDAC1 using Boc-lys(Ac)-AMC as substrate preincubated for 20 mins with substrate measured after 60 mins by fluorescence analysis.
For data set [2], the target named is T2, Histone deacetylase-like amidohydrolase (Alcaligenes sp. (strain DSM 11172) (Bordetella sp. (strain FB188))) (UniProt Q70I53).
T2 sequence (whole entry): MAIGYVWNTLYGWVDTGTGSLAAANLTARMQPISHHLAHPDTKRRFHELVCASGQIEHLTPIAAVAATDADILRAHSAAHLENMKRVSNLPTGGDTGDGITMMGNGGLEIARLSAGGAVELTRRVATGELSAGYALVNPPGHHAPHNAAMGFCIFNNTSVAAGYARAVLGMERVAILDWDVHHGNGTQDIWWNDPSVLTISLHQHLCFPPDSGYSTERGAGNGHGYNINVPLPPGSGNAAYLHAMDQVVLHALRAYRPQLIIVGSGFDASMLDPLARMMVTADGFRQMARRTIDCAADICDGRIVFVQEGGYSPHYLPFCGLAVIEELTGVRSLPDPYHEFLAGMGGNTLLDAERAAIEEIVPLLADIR
The data set can be described thus: Inhibition of Bordetella sp. (strain FB188) N-terminus His-tagged HDAH expressed in Escherichia coli BL21 (DE3) up to 100 uM. The conditions noted are these: Alcaligenaceae bacterium FB188. The procedure, abridged:
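Recombinant N-terminal His6-tagged HDAH from Bordetella strain FB188, expressed in E. coli BL21, purified on zinc-loaded His-Trap column, eluted with 500 mM imidazole, dialyzed into assay buffer (>98% pure by SDS-PAGE). Tested directly against compounds; thiols generated in situ from disulfides with TCEP.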

The test system of the next data set is A549. Put plainly: Growth inhibition of human A549 cells after 96 hrs by sulphorhodamine B assay. Particulars: A549, 96 h. It is filed as functional. In a few lines:
(§1)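 SRB growth assay; MCF7 and WI38 seeded 4000 cells/well, A549 2000 cells/well, attached overnight, then exposed to freshly made drug solutions (0.1 to 50 μM) for 96 h. Fixed with cold 10% TCA, stained with 0.4% SRB; absorbance at 540 nm as percent of untreated control, IC50 from mean absorbance.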

A further data set relates to MCF7. The data set can be described thus: Growth inhibition of human MCF7 cells after 96 hrs by sulphorhodamine B assay. It is filed as functional. Particulars: MCF7, 96 h. The procedure, abridged: as §1
A general note: In SRB staining, fixed cells bind dye roughly in proportion to their protein.

The nature of data set [3]: Growth inhibition of human WI38 cells after 96 hrs by sulphorhodamine B assay. It counts as cell-based. Particulars: WI-38 cells. In a few lines:
as §1

Data set [4] concerns the target DNA (cytosine-5)-methyltransferase 1 (Homo sapiens, UniProt P26358). Put plainly: Inhibition of full length N-terminal His6-tagged human DNMT1 at 120 uM after 1 hr by fluorescence analysis. The procedure, abridged: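 Baculovirus-expressed DNMT1 (80 nM final) with SAM (10 μM final) and hemimethylated hairpin oligo (125 nM final) in MOPS buffer pH 6.5 with 1 mM DTT, 1 h room temperature. Stopped with Gla1 plus 125 μM SAH, developed 7 h; fluorescence Ex 485/Em 520 nm. Thiols made in situ by TCEP reduction; no SAM as full-inhibition control.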

For 15 compounds, IC50, inhibition and GI50 results are on record in ChEMBL document CHEMBL2046381, “Defining the mechanism of action and enzymatic selectivity of psammaplin A against its epigenetic targets” (J Med Chem, 2012).

Structures are written as SMILES. Activity calls are given as the source filed them. Some results are limits rather than exact numbers.

Sequence of Histone deacetylase 1 (Q13547 whole entry): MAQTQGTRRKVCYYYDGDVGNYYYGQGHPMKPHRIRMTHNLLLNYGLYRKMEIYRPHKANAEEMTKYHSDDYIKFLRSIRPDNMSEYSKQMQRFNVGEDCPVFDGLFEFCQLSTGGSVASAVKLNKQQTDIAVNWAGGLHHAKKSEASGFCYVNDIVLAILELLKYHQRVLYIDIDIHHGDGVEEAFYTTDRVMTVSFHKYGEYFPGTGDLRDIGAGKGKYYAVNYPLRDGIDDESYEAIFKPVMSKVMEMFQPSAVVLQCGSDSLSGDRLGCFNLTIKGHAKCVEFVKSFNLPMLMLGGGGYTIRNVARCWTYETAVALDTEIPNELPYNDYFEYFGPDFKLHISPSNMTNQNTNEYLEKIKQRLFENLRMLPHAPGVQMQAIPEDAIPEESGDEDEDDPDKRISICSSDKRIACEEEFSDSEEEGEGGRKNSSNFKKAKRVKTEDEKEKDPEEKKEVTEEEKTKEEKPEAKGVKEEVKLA
Sequence of DNA (cytosine-5)-methyltransferase 1 (P26358 whole entry): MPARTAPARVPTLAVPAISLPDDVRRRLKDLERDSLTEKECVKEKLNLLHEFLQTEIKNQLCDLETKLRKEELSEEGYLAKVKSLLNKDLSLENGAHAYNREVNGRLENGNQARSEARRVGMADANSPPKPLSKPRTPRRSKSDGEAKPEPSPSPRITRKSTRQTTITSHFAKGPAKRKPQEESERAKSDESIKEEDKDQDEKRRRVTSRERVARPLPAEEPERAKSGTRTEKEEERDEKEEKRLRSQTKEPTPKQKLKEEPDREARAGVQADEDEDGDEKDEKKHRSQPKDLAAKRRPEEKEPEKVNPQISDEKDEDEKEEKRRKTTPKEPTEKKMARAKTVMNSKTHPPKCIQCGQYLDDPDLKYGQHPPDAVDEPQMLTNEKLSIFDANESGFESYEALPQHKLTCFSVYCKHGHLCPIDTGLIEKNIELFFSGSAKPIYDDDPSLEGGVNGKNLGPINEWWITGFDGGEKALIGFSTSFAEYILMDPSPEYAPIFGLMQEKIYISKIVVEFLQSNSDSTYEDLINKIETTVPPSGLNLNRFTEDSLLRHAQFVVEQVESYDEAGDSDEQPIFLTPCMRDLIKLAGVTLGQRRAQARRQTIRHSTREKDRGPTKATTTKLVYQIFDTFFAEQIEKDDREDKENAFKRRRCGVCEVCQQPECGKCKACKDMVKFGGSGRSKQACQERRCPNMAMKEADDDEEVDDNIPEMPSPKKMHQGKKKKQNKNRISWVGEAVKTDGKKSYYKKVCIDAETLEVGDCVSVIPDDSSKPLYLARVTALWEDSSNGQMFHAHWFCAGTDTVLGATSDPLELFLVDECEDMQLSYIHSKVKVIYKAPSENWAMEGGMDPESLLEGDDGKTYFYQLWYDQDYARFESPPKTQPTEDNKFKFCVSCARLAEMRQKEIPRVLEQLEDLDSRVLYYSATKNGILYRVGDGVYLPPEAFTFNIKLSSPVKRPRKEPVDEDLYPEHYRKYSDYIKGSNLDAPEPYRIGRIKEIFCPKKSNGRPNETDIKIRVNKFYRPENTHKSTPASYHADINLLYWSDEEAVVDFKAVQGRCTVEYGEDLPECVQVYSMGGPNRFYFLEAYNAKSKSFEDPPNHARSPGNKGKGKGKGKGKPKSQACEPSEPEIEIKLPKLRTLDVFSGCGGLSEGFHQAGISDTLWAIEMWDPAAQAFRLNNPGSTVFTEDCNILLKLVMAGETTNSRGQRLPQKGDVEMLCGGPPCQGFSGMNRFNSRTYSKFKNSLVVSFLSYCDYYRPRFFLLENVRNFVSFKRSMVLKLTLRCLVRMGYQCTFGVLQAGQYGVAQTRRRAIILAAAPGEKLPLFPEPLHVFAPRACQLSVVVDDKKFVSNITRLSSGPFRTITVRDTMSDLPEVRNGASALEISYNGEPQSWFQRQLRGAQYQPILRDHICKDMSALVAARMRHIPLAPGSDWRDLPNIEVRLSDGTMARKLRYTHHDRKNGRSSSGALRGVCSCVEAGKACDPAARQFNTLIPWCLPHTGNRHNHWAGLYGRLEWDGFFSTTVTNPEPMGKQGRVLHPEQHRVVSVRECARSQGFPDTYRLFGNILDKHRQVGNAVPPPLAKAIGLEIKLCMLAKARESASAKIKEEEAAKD

In the case of `CSCCNC(=O)/C(Cc1ccc(O)c(Br)c1)=N/O`, the results for the IC50 (in data set [1]; on Histone deacetylase 1) were greater than 50 µM and 7.7 µM, respectively. The inhibition entry in data set [2] was “inactive”. In addition, the GI50 in the data set with A549 and in the data set with MCF7 was greater than 50 µM in each case. The same compound showed a GI50 at 96 h in data set [3] greater than 50 µM.

As for `CO/N=C(\Cc1ccc(O)c(Br)c1)C(=O)NCCSC`, the IC50 in data set [1] is greater than 50 µM; on Histone deacetylase 1, 11 µM. Also, in data set [2], the inhibition entry is “inactive”. Besides, the GI50 in the data set with A549 and in the data set on MCF7 was greater than 50 µM in each case. In data set [3], the GI50 at 96 h was greater than 50 µM.

For `O=C(NCCSSCCNC(=O)/C(Cc1ccc(F)c(Br)c1)=N/O)/C(Cc1ccc(F)c(Br)c1)=N/O`, in data set [2], the inhibition result was “inactive”. Moreover, the figures for the GI50 with A549 and with MCF7 were 2.73 µM and 1 µM, respectively. The compound also registered a GI50 at 96 h in data set [3] of 1.8 µM.

In the case of `COc1cc(C/C(=N\O)C(=O)NCCSSCCNC(=O)/C(Cc2cc(Br)c(OC)c(OC)c2)=N/O)cc(Br)c1OC`, the inhibition result in data set [2] was “inactive”. Further, the GI50 in the data set with A549 was 2.51 µM; in the data set with MCF7, 0.72 µM. Further, the GI50 at 96 h in data set [3] is 2.14 µM.

As to `N/N=C(\Cc1ccc(O)c(Br)c1)C(=O)NCCSSCCNC(=O)/C(Cc1ccc(O)c(Br)c1)=N/N`, the IC50 is 5 µM in data set [1] and 6.1 µM on Histone deacetylase 1. For the same compound, the inhibition result in data set [2] was “inactive”. The GI50 in the data set on A549 was determined as 18.8 µM; with MCF7 it was 3.81 µM.

`CSCCNC(=O)/C(Cc1ccc(O)c(Br)c1)=N/N`: the IC50 was greater than 50 µM in data set [1] and 50 µM on Histone deacetylase 1. For the same compound, the inhibition entry in data set [2] was “inactive”. Further, the GI50 in the data set on A549 and in the data set on MCF7 was greater than 50 µM each time. This compound returned a GI50 at 96 h in data set [3] greater than 50 µM.

Turning to `CO/N=C(\Cc1ccc(O)c(Br)c1)C(=O)NCCSSCCNC(=O)/C(Cc1ccc(O)c(Br)c1)=N/OC`, the IC50 in data set [1] worked out at 9.5 µM; at Histone deacetylase 1, 0.38 µM. The inhibition result in data set [2] was “inactive”. Moreover, the 50% growth inhibitory concentration (GI50) with A549 was found to be 49.5 µM. In addition, the GI50 at 96 h in data set [3] is greater than 50 µM.

On to `O=C(Cc1ccc(O)c(Br)c1)C(=O)NCCS`, for which the results for the IC50 (in data set [1]; on Histone deacetylase 1) were 1 µM and 0.4 µM, respectively. In data set [2], the inhibition entry was “inactive”. In addition, the GI50 in the data set on A549 turned out to be 43 µM; in the data set on MCF7, 35.4 µM. The GI50 at 96 h in data set [3] is 42.6 µM.

As for `O=C(NCCS)/C(Cc1cc(Br)c(O)c(Br)c1)=N/O`, the IC50 in data set [1] was found to be 0.79 µM; at Histone deacetylase 1, 0.0002 µM. The inhibition result in data set [2] and in data set [4] was “inactive” in each case.

In the case of `O=C(NCCSSCCNC(=O)/C(Cc1ccccc1)=N/O)/C(Cc1ccccc1)=N/O`, in data set [2], the inhibition result was “inactive”. Also, the values for the GI50 in the data set with A549 and with MCF7 were 16.3 µM and 11.1 µM, respectively. The compound further returned a 50% growth inhibitory concentration (GI50) at 96 h in data set [3] greater than 50 µM.

As to `O=C(Cc1ccc(O)c(Br)c1)C(=O)NCCSSCCNC(=O)C(=O)Cc1ccc(O)c(Br)c1`, the IC50 amounted to 9 µM in data set [1] and 5 µM at Histone deacetylase 1. In addition, the inhibition result in data set [2] is “inactive”. For the same compound, the GI50 worked out at 15.2 µM in the data set with A549 and 13.1 µM with MCF7. Further, in data set [3], growth was halved (GI50 at 96 h) at 33.1 µM.

On to `CSCCNC(=O)C(=O)Cc1ccc(O)c(Br)c1`, for which the 50% inhibitory concentration (IC50) in data set [1] is 30 µM; at Histone deacetylase 1 it was 7.3 µM. In addition, in data set [2], the inhibition entry is “inactive”. The GI50 was greater than 50 µM in the data set with A549 and 18.3 µM in the data set with MCF7.

`O=C(O)CCP(CCC(=O)O)CCC(=O)O`: the IC50 (in data set [1]; at Histone deacetylase 1) was greater than 25 µM throughout. The GI50 with A549 and in the data set with MCF7 was greater than 50 µM throughout. In data set [3], this compound had a GI50 at 96 h greater than 50 µM.

Regarding `CSc1ccc(C/C(=N\O)C(=O)NCCS)cc1Br`, the figures for the IC50 (in data set [1]; on Histone deacetylase 1) were 0.19 µM and 0.00048 µM, respectively. Moreover, the inhibition result in data set [2] and in data set [4] was “inactive” throughout.

Regarding `CSc1ccc(C/C(=N\O)C(=O)NCCS)cc1`, the IC50 worked out at 1.3 µM in data set [1] and 0.002 µM on Histone deacetylase 1. The inhibition result in data set [2] and in data set [4] was “inactive” in each case.

One may read the IC50 as the concentration that inhibits the measured activity by half. A word on the GI50: it is the concentration giving 50% growth inhibition. Read a low GI50 as more potent growth inhibition.
